Assay results from ChEMBL document CHEMBL1212781, “VIM-19, a metallo-beta-lactamase with increased carbapenemase activity from Escherichia coli and Klebsiella pneumoniae” (2010).
Values after ≈ are worked out from the molar mass of the structure shown.

Legend:
Escherichia coli [1] = test: microbe, parasite or virus in culture; format: functional; details: TOP10
Escherichia coli [2] = test: microbe, parasite or virus in culture; format: functional; details: TOP10; remark: listed apart in the source
Escherichia coli [3] = test: Antimicrobial activity in Escherichia coli J53 transconjugate with Escherichia coli DIH-1 expressing natural plasmid containing beta-lactamase VIM-19; format: functional
Outline: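 Transconjugants came from liquid mating-out at 37°C with azide-resistant E. coli J53 as recipient, selected on agar with amoxicillin (50 μg/ml) plus azide (100 μg/ml). MICs were then read by Etest on Mueller-Hinton agar at 37°C and interpreted per CLSI.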

Escherichia coli [4] = test: Antimicrobial activity in Escherichia coli J53 strain; format: functional
Outline: (§1)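 MICs were determined by Etest on Mueller-Hinton agar plates incubated at 37°C. Susceptibility was interpreted according to CLSI guidelines.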

Escherichia coli [5] = test: Antimicrobial activity in Escherichia coli DIH-1 expressing beta-lactamase VIM-19 by Etest; format: functional
Outline: (§2)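 MICs read by Etest on Mueller-Hinton agar incubated at 37°C. Susceptibility was categorized according to CLSI guidelines. Transconjugants were obtained in E. coli J53 by liquid mating at 37°C, with selection on agar containing amoxicillin (50 μg/ml) and azide (100 μg/ml).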

Escherichia coli [6] = test: microbe, parasite or virus in culture; format: functional; details: TOP10; remark: listed apart in the source
Escherichia coli [7] = test: microbe, parasite or virus in culture; format: functional; details: TOP10; remark: listed apart in the source
Klebsiella pneumoniae [8] = test: Antimicrobial activity in Klebsiella pneumoniae DIH-2 clinical isolate expressing beta-lactamase VIM-19 by Etest; format: functional
Escherichia coli [9] = test: Antimicrobial activity in Escherichia coli TOP10 strain; format: functional
Outline: as §1

[10] = system: CO[C@@]1(NC(=O)Cc2cccs2)C(=O)N2C(C(=O)O)=C(COC(N)=O)CS[C@@H]21; test: (§3) Hydrolytic activity of beta-lactamase VIM-1 expressed in Escherichia coli TOP10 by spectrophotometry
[11] = system: C[C@@H](O)[C@H]1C(=O)N2C(C(=O)O)=C(S[C@@H]3CN[C@H](C(=O)N(C)C)C3)[C@H](C)[C@H]12; test: as §3
[12] = system: CCN1CCN(C(=O)N[C@@H](C(=O)N[C@@H]2C(=O)N3[C@@H]2SC(C)(C)[C@@H]3C(=O)O)c2ccccc2)C(=O)C1=O; test: as §3
[13] = system: CO/N=C(\C(=O)N[C@@H]1C(=O)N2C(C(=O)O)=C(COC(C)=O)CS[C@H]12)c1csc(N)n1; test: as §3
[14] = system: CC(C)(O/N=C(\C(=O)N[C@@H]1C(=O)N2C(C(=O)[O-])=C(C[n+]3ccccc3)CS[C@H]12)c1csc(N)n1)C(=O)O; test: as §3
[15] = system: CC1(C)S[C@@H]2[C@H](NC(=O)Cc3ccccc3)C(=O)N2[C@H]1C(=O)O; test: as §3
[16] = system: CO[C@@]1(NC(=O)Cc2cccs2)C(=O)N2C(C(=O)O)=C(COC(N)=O)CS[C@@H]21; test: (§4) Ratio of Kcat to Km for beta-lactamase VIM-1 expressed in Escherichia coli TOP10 by spectrophotometry
[17] = system: C[C@@H](O)[C@H]1C(=O)N2C(C(=O)O)=C(S[C@@H]3CN[C@H](C(=O)N(C)C)C3)[C@H](C)[C@H]12; test: as §4
[18] = system: CCN1CCN(C(=O)N[C@@H](C(=O)N[C@@H]2C(=O)N3[C@@H]2SC(C)(C)[C@@H]3C(=O)O)c2ccccc2)C(=O)C1=O; test: as §4
[19] = system: CO/N=C(\C(=O)N[C@@H]1C(=O)N2C(C(=O)O)=C(COC(C)=O)CS[C@H]12)c1csc(N)n1; test: as §4
[20] = system: CC(C)(O/N=C(\C(=O)N[C@@H]1C(=O)N2C(C(=O)[O-])=C(C[n+]3ccccc3)CS[C@H]12)c1csc(N)n1)C(=O)O; test: as §4
[21] = system: CC1(C)S[C@@H]2[C@H](NC(=O)Cc3ccccc3)C(=O)N2[C@H]1C(=O)O; test: as §4
Escherichia coli [22] = test: Antimicrobial activity in Escherichia coli TOP10 strain in presence of 4 ug/ml clavulanic acid; format: functional
Outline: (§5)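 MIC by Etest on Mueller-Hinton agar plates at 37°C, with susceptibility interpreted per CLSI guidelines.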

Escherichia coli [23] = test: Antimicrobial activity in Escherichia coli J53 transconjugate with Escherichia coli DIH-1 expressing natural plasmid containing beta-lactamase VIM-19 in presence of 4 ug/ml clavulanic acid; format: functional
Outline: as §2

Escherichia coli [24] = test: Antimicrobial activity in Escherichia coli TOP10 hourbouring recombinant plasmid VIM-4 by Etest in presence of 4 ug/ml clavulanic acid; format: functional
Outline: as §2

Escherichia coli [25] = test: Antimicrobial activity in Escherichia coli TOP10 hourbouring recombinant plasmid VIM-19 by Etest in presence of 4 ug/ml clavulanic acid; format: functional
Outline: as §2

Escherichia coli [26] = test: Antimicrobial activity in Escherichia coli J53 strain in presence of 4 ug/ml clavulanic acid; format: functional
Outline: as §5

Escherichia coli [27] = test: Antimicrobial activity in Escherichia coli DIH-1 expressing beta-lactamase VIM-19 by Etest in presence of 4 ug/ml clavulanic acid; format: functional
Outline: as §2

Klebsiella pneumoniae [28] = test: Antimicrobial activity in Klebsiella pneumoniae DIH-2 clinical isolate expressing beta-lactamase VIM-19 by Etest in presence of 4 ug/ml clavulanic acid; format: functional
Outline: as §2

Row | Compound | MIC (Escherichia coli [1]) | MIC (Escherichia coli [2]) | MIC (Escherichia coli [3]) | MIC (Escherichia coli [4]) | MIC (Escherichia coli [5]) | MIC (Escherichia coli [6]) | MIC (Escherichia coli [7]) | MIC (Klebsiella pneumoniae [8]) | MIC (Escherichia coli [9]) | further results
1 | CO[C@@]1(NC(=O)Cc2cccs2)C(=O)N2C(C(=O)O)=C(COC(N)=O)CS[C@@H]21 [CEFOXITIN] | 256 µg/mL (≈ 599 µM) | 256 µg/mL (≈ 599 µM) | 256 µg/mL (≈ 599 µM) | 4 µg/mL (≈ 9.36 µM) | > 512 µg/mL | 256 µg/mL (≈ 599 µM) | 256 µg/mL (≈ 599 µM) | > 512 µg/mL | 4 µg/mL (≈ 9.36 µM) | –
2 | BlaVIM-1 (Escherichia coli) (from UniProt Q8GDC1) | – | – | – | – | – | – | – | – | – | Km [10]: 130 µM; Km [11]: 50 µM; Km [12]: 3500 µM; Km [13]: 250 µM; Km [14]: 800 µM; kcat [14]: 60 s⁻¹; Km [15]: 850 µM; kcat/Km [16]: 200000 M⁻¹ s⁻¹; kcat/Km [17]: 300000 M⁻¹ s⁻¹; kcat/Km [18]: 500000 M⁻¹ s⁻¹; kcat/Km [19]: 700000 M⁻¹ s⁻¹; kcat/Km [20]: 100000 M⁻¹ s⁻¹; kcat/Km [21]: 50000 M⁻¹ s⁻¹
3 | C[C@@H](O)[C@H]1C(=O)N2C(C(=O)O)=C(S[C@@H]3CN[C@H](C(=O)Nc4cccc(C(=O)O)c4)C3)[C@H](C)[C@H]12 | 0.125 µg/mL (≈ 0.263 µM) | 2 µg/mL (≈ 4.21 µM) | 1.5 µg/mL (≈ 3.15 µM) | 0.006 µg/mL (≈ 0.0126 µM) | 16 µg/mL (≈ 33.6 µM) | 0.125 µg/mL (≈ 0.263 µM) | 2 µg/mL (≈ 4.21 µM) | 16 µg/mL (≈ 33.6 µM) | 0.006 µg/mL (≈ 0.0126 µM) | –
4 | CC(C)(O/N=C(\C(=O)N[C@@H]1C(=O)N2C(C(=O)[O-])=C(C[n+]3ccccc3)CS[C@H]12)c1csc(N)n1)C(=O)O [CEFTAZIDIME] | 512 µg/mL (≈ 937 µM) | 32 µg/mL (≈ 58.5 µM) | 32 µg/mL (≈ 58.5 µM) | 0.06 µg/mL (≈ 0.11 µM) | > 512 µg/mL | 512 µg/mL (≈ 937 µM) | 32 µg/mL (≈ 58.5 µM) | 128 µg/mL (≈ 234 µM) | 0.06 µg/mL (≈ 0.11 µM) | –
5 | CO/N=C(\C(=O)N[C@@H]1C(=O)N2C(C(=O)O)=C(COC(C)=O)CS[C@H]12)c1csc(N)n1 [CEFOTAXIME] | 64 µg/mL (≈ 141 µM) | 64 µg/mL (≈ 141 µM) | 64 µg/mL (≈ 141 µM) | 0.12 µg/mL (≈ 0.263 µM) | > 512 µg/mL | 32 µg/mL (≈ 70.3 µM) | 64 µg/mL (≈ 141 µM) | > 512 µg/mL | 0.12 µg/mL (≈ 0.263 µM) | –
6 | CO/N=C(\C(=O)N[C@@H]1C(=O)N2C(C(=O)[O-])=C(C[n+]3cccc4c3CCC4)CS[C@H]12)c1csc(N)n1 [CEFPIROME] | 32 µg/mL (≈ 62.2 µM) | 2 µg/mL (≈ 3.89 µM) | 2 µg/mL (≈ 3.89 µM) | 0.12 µg/mL (≈ 0.233 µM) | 32 µg/mL (≈ 62.2 µM) | 32 µg/mL (≈ 62.2 µM) | 2 µg/mL (≈ 3.89 µM) | 64 µg/mL (≈ 124 µM) | 0.06 µg/mL (≈ 0.117 µM) | –
7 | CC1(C)S[C@@H]2[C@H](NC(=O)[C@H](N)c3ccc(O)cc3)C(=O)N2[C@H]1C(=O)O [AMOXICILLIN] | – | > 512 µg/mL | > 512 µg/mL | 4 µg/mL (≈ 10.9 µM) | > 512 µg/mL | – | > 512 µg/mL | > 512 µg/mL | 4 µg/mL (≈ 10.9 µM) | MIC (Escherichia coli [22]): 4 µg/mL; MIC (Escherichia coli [23]): > 512 µg/mL; MIC (Escherichia coli [24]): > 512 µg/mL; MIC (Escherichia coli [25]): > 512 µg/mL; MIC (Escherichia coli [26]): 4 µg/mL; MIC (Escherichia coli [27]): > 512 µg/mL; MIC (Klebsiella pneumoniae [28]): > 512 µg/mL
